This note sets out measurements from PubChem BioAssay.

Assay [1] can be described thus: Her2 expression decrease, cell viability multiplex – SKBR3 breast tumor cells, AlphaScreen, ATP viability, primary screen (AID 461;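 active means Her2 level under about 52% in both replicate screens, with viability over 70% of control, limit read from the data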;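 on Her2 level: lower value means less Her2 protein in the cells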;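 on viability: percent of carrier control wells set as 100% viability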). To be noted: SKBR3 Her2 protein level, 18-24 h, measured here: SKBR3 viability, ATP luminescence, at 10 µM. (In general: In Alpha technology, singlet oxygen from a donor bead excites a nearby acceptor bead.)
Assay [2] has as its target Receptor tyrosine-protein kinase erbB-2 (Homo sapiens) (UniProt P04626). The assay is described as above. To be noted: 18-24 h, at 10 µM, stronger effect = lower value.
Assay [3] in a line: reduced viability of SK-BR-3 breast cancer cells – cell-based, 24 h, human, pilot screen (AID 572;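 active means viability at or below 10% of carrier control in both of two separate runs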;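 further: compound exposure lasted between 18 and 24 h rather than exactly 24 h; 100% = carrier-treated control wells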). To be noted: SK-BR-3 viability, CellTiter-Glo luminescence, at 10 µM, stronger effect = lower value. For orientation: ATP-based viability assays read luminescence as a measure of living cells.
A short description of assay [4]: HUVEC growth inhibition – cell-based, human, primary screen (AID 575;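 active means viability at or below 30% in both replicate assays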;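 further: 100% = median of untreated cell wells with 0.1% DMSO on each plate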). To be noted: HUVEC proliferation, CellTiter-Glo luminescence, 72 h; at 10 µM; stronger effect = lower value. The method in brief:
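material = primary HUVEC, no more than 12 passages | input = 1250 cells per well | controls = vehicle and MePR control wells | measured by = CTG luminescence | times = 72 h compound incubation | format = collagen-coated 384-well format | read-out = % viability vs DMSO wells | doses = single 10 µM dose, 0.1% DMSO, from 5x medium stock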

A short description of assay [5]: H69AR cell proliferation blockers – human, duplicate replicates, primary screen (AID 580).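 Further: 100% = mean luminescence of untreated wells and 0% = no signal.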 To be noted: H69AR lung tumor cells viability, ATP luminescence, 72 h; at 10 µM; stronger effect = lower value.
Assay [6] in a line: MRP1 drug-resistance reversers in H69AR cells – cell-based, doxorubicin co-treatment, pilot screen (AID 601;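 active means viability loss from added drug above about 55%, and viability with drug at most 40%, in both replicates, limit read from the data, passing the limit was not always enough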). To be noted: CellTiter-Glo, 72 h, at 10 µM; for differential viability (reversal): stronger effect = higher value.
The nature of assay [7]: yeast transport mutant growth inhibition pilot in 384-well plates, post-Golgi transport modulator project (AID 636; in the data active means inhibition above about 31%). To be noted: absorbance 615 nm, about 18 h, stronger effect = higher value.
A short description of assay [8]: growth suppression of yeast trafficking mutant, preliminary HTS, modulators of trafficking downstream of Golgi apparatus project, 1536-format plate, OD 615 nm (AID 637; in the data active means inhibition above about 30%). To be noted: yeast transport mutant growth, absorbance 615 nm, 18 h; stronger effect = higher value.
Setting [9] is: H69AR cells + 2 uM doxorubicin, measured here: viability with 2 uM doxorubicin, stronger effect = lower value.
Setting [10] is: H69AR cells, compound alone cytotoxicity.

Active and inactive are the calls of the source.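 How the source made its calls, unless noted: active means viability at or under a set limit in both replicates, limit being median viability minus 3 SD (cut at about 48% in these data, passing the limit was not always enough); inconclusive means at or under the limit in just one replicate; inactive means at or above the limit in both replicates.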

Sequence of Receptor tyrosine-protein kinase erbB-2 (Homo sapiens) (P04626 whole entry, looked up): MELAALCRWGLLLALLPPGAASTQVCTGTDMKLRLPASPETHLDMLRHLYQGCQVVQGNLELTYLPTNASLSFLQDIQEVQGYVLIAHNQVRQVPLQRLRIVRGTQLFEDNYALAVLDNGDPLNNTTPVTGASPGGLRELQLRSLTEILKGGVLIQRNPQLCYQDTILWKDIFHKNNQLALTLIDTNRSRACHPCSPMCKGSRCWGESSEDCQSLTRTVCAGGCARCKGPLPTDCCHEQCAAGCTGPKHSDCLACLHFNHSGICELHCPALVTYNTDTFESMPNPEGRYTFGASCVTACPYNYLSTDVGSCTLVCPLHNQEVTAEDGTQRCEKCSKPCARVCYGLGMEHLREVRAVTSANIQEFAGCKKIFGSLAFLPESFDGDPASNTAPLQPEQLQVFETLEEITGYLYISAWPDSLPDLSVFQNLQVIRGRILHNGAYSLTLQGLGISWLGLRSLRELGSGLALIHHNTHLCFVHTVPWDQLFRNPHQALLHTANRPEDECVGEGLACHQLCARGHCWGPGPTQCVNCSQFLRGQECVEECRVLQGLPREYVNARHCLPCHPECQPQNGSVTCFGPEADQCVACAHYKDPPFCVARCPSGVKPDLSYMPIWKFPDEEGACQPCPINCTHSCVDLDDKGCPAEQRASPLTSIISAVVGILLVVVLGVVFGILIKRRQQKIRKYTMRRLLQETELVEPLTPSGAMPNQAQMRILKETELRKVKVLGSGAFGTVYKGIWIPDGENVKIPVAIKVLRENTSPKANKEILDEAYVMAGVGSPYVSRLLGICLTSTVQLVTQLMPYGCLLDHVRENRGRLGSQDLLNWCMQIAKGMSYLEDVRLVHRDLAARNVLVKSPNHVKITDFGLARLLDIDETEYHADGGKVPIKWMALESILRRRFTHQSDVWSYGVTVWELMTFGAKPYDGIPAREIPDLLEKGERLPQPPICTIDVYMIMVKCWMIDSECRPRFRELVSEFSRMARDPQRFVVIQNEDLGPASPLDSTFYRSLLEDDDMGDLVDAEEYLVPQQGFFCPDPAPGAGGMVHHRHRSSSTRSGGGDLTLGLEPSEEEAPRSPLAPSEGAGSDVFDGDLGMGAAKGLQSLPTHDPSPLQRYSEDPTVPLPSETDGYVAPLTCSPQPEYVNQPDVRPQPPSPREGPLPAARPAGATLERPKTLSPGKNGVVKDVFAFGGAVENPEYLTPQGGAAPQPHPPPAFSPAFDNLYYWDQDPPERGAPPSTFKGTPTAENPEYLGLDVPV

`Nc1nc2sc3c(c2c(=O)s1)CCCC3`: the viability – broadly, a read-out of living cells in per cent, often relative to untreated cells – in assay [1] was 112%; in assay [3] it was 112% (inactive); in assay [4] it was 60.3% (inactive); in assay [5], 74.7% (inactive); in assay [6] (setting [9]), 78.1%; in assay [6] (setting [10]), 74.7%. In addition, the Her2 level in assay [2] is 108% (inactive). The differential viability (reversal) in assay [6] (H69AR cells + 2 uM doxorubicin) is -3.39% (inactive). The inhibition (usually the drop in the measured response relative to a control, in per cent) in assay [7] is -2.24% (inactive); in assay [8], 1.31% (inactive).
As for `CCOC(=O)c1oc2cccc(OC(C)=O)c2c1C`, the viability in assay [1] is 106%; in assay [3], 106% (inactive); in assay [4] it was 89.9% (inactive); in assay [5], 85.6% (inactive); in assay [6] (setting [9]), 86.5%; in assay [6] (setting [10]), 85.6%. Moreover, the Her2 level in assay [2] is 82% (inactive). Also, the differential viability (reversal) in assay [6] (H69AR cells + 2 uM doxorubicin) is -0.89% (inactive). Besides, the inhibition in assay [7] is -5.6% (inactive); in assay [8], 3.11% (inactive).
Regarding `Cc1ccc(S(=O)(=O)N2CCCC2C(=O)n2nc(C)cc2C)cc1` (stereo not given), the viability in assay [1] was 114%; in assay [3] it was 114% (inactive); in assay [4] it was 90.1% (inactive); in assay [5] it was 83.5% (inactive); in assay [6] (setting [9]), 80.9%; in assay [6] (setting [10]), 83.5%. In addition, the Her2 level in assay [2] is 90% (inactive). Also, the differential viability (reversal) in assay [6] (H69AR cells + 2 uM doxorubicin) is 2.58% (inactive). In addition, the inhibition was -7.97% (inactive) in assay [7] and 3.67% (inactive) in assay [8].
On to `Nc1nc2ccccc2n1C(=O)CCc1ccccc1`, for which the viability in assay [1] was 102%; in assay [3], 102% (inactive); in assay [4], 44.8% (inactive); in assay [5], 48.4% (active); in assay [6] (setting [9]) it was 76.1%; in assay [6] (setting [10]), 48.4%. Besides, the Her2 level in assay [2] is 83.5% (inactive). For the same molecule, the differential viability (reversal) in assay [6] (H69AR cells + 2 uM doxorubicin) is -27.6% (inactive). The inhibition in assay [7] is -2.11% (inactive); in assay [8], -2.67% (inactive).
`CCOC(=O)N1CCN(C(=O)c2cccn3c(=O)c4sccc4nc23)CC1`: the viability is 89.5% in assay [1]; 89.5% (inactive) in assay [3]; 106% (inactive) in assay [4]; 90.8% (inactive) in assay [5]; 104% in assay [6] (setting [9]); 90.8% in assay [6] (setting [10]). Also, in assay [2], the Her2 level is 93.5% (inactive). Besides, the differential viability (reversal) in assay [6] (H69AR cells + 2 uM doxorubicin) is -12.8% (inactive). Also, the inhibition in assay [7] was 3.6% (inactive); in assay [8], -0.33% (inactive).
With `O=C1CN(C(=O)COC(=O)c2ccccc2NC(=O)c2ccco2)c2ccccc2N1`, the viability in assay [1] is 94%; in assay [3] it was 94% (inactive); in assay [4] it was 97.3% (inactive); in assay [5], 83.6% (inactive); in assay [6] (setting [9]), 97.6%; in assay [6] (setting [10]), 83.6%. In addition, the Her2 level in assay [2] was 106% (inactive). Besides, in assay [6] (H69AR cells + 2 uM doxorubicin), the differential viability (reversal) is -14.1% (inactive). Moreover, the inhibition is -5.95% (inactive) in assay [7] and -0.49% (inactive) in assay [8].
In the case of `CN(C)c1ccc(-c2nn3c(-c4ccc(Cl)cc4Cl)nnc3s2)cc1`, the viability in assay [1] is 100%; in assay [3] it was 100% (inactive); in assay [4], 46.7% (inactive); in assay [5] it was 15.1% (active); in assay [6] (setting [9]), 57.7%; in assay [6] (setting [10]) it was 15.1%. Further, the Her2 level in assay [2] was 71% (inactive). For the same molecule, the differential viability (reversal) in assay [6] (H69AR cells + 2 uM doxorubicin) is -42.6% (inactive). In addition, the values for the inhibition in assay [7] and in assay [8] were -6.08% (inactive) and 5.08% (inactive), respectively.
In the case of `Cc1ccc(C(=O)NCc2ccc3c(c2)OCO3)cc1S(=O)(=O)N1CCCCC1`, the viability was 91.5% in assay [1]; 91.5% (inactive) in assay [3]; 96.6% (inactive) in assay [4]; 96.2% (inactive) in assay [5]; 98.5% in assay [6] (setting [9]); 96.2% in assay [6] (setting [10]). The Her2 level in assay [2] is 100% (inactive). Moreover, the differential viability (reversal) in assay [6] (H69AR cells + 2 uM doxorubicin) is -2.33% (inactive). For the same molecule, the inhibition in assay [7] was -3.2% (inactive); in assay [8], -7.14% (inactive).
Turning to `COc1ccc(C)cc1-n1nnnc1SCC(=O)Nc1cc(C)on1`, the viability was 95% in assay [1]; 95% (inactive) in assay [3]; 78.6% (inactive) in assay [4]; 90.6% (inactive) in assay [5]; 85.9% in assay [6] (setting [9]); 90.6% in assay [6] (setting [10]). In assay [2], the Her2 level is 85% (inactive). The differential viability (reversal) in assay [6] (H69AR cells + 2 uM doxorubicin) was 4.68% (inactive). Moreover, the inhibition was -2.6% (inactive) in assay [7] and -0.63% (inactive) in assay [8].
With `CC(=O)NCCn1c(SCC(=O)NCC2CCCO2)nc2ccccc2c1=O` (stereo not given), the viability in assay [1] was 95%; in assay [3], 95% (inactive); in assay [4] it was 109% (inactive); in assay [5], 98.5% (inactive); in assay [6] (setting [9]), 88.4%; in assay [6] (setting [10]), 98.5%. The Her2 level in assay [2] is 99% (inactive). Also, the differential viability (reversal) in assay [6] (H69AR cells + 2 uM doxorubicin) is 10.1% (inactive). Besides, the inhibition in assay [7] was -0.26% (inactive); in assay [8], -8.1% (inactive).
In the case of `Cc1cc(NCCN(C)C)n2nc(-c3cccs3)cc2n1`, the viability in assay [1] was 90%; in assay [3] it was 90% (inactive); in assay [4] it was 102% (inactive); in assay [5], 92.6% (inactive); in assay [6] (setting [9]), 82.1%; in assay [6] (setting [10]), 92.6%. The Her2 level in assay [2] was 107% (inactive). Further, in assay [6] (H69AR cells + 2 uM doxorubicin), the differential viability (reversal) was 10.5% (inactive). In addition, the inhibition was -4.8% (inactive) in assay [7] and -2.62% (inactive) in assay [8].
With `O=C(c1ccccc1Oc1nnnn1-c1ccccc1)N1CCOCC1`, the viability is 89.5% in assay [1]; 89.5% (inactive) in assay [3]; 67.6% (inactive) in assay [4]; 79.6% (inactive) in assay [5]; 71.9% in assay [6] (setting [9]); 79.6% in assay [6] (setting [10]). For the same molecule, in assay [2], the Her2 level was 84% (inactive). In addition, in assay [6] (H69AR cells + 2 uM doxorubicin), the differential viability (reversal) was 7.74% (inactive). For the same molecule, the inhibition in assay [7] is -2.31% (inactive); in assay [8], -5.67% (inactive).
As for `CCSC1(SCC)N=C(N)C2(C#N)C(c3ccccc3)NC(C)=C(C)C12C#N` (stereo not given), the viability in assay [1] is 95%; in assay [3], 95% (inactive); in assay [4] it was 81.4% (inactive); in assay [5] it was 93.3% (inactive); in assay [6] (setting [9]) it was 74.1%; in assay [6] (setting [10]), 93.3%. In addition, in assay [2], the Her2 level is 85.5% (inactive). Further, the differential viability (reversal) in assay [6] (H69AR cells + 2 uM doxorubicin) is 19.2% (inactive). Moreover, the inhibition is -5.07% (inactive) in assay [7] and -2.79% (inactive) in assay [8].
With `COc1ccc(C2N(C(=O)c3ccccc3)CCN2C(=O)c2ccccc2)cc1`, the viability in assay [1] is 114%; in assay [3], 114% (inactive); in assay [4], 113% (inactive); in assay [5] it was 103% (inactive); in assay [6] (setting [9]) it was 100%; in assay [6] (setting [10]), 103%. In addition, the Her2 level in assay [2] was 103% (inactive). Besides, the differential viability (reversal) in assay [6] (H69AR cells + 2 uM doxorubicin) was 2.48% (inactive). The inhibition was -1.04% (inactive) in assay [7] and 5.41% (inactive) in assay [8].
On to `CCc1nnc(NC(=O)c2cc3ccccc3oc2=O)s1`, for which the viability in assay [1] is 104%; in assay [3], 104% (inactive); in assay [4], 118% (inactive); in assay [5], 89.7% (inactive); in assay [6] (setting [9]), 93.8%; in assay [6] (setting [10]), 89.7%. In addition, the Her2 level in assay [2] was 95.5% (inactive). Moreover, the differential viability (reversal) in assay [6] (H69AR cells + 2 uM doxorubicin) is -4.11% (inactive). For the same molecule, the inhibition in assay [7] was -5.71% (inactive); in assay [8] it was -3.65% (inactive).
Consider `CC(=O)N1CCN=C1SCc1ccc(Br)cc1`, for which the viability in assay [1] is 93%; in assay [3], 93% (inactive); in assay [4], 71.9% (inactive); in assay [5], 87% (inactive); in assay [6] (setting [9]) it was 83.7%; in assay [6] (setting [10]), 87%. Besides, in assay [2], the Her2 level is 97.5% (inactive). In assay [6] (H69AR cells + 2 uM doxorubicin), the differential viability (reversal) is 3.28% (inactive). The figures for the inhibition in assay [7] and in assay [8] were -1.03% (inactive) and 9% (inactive), respectively.
